Measured values taken from ChEMBL document CHEMBL4373712, “Bioactivatable Pseudotripeptidization of Cyclic Dipeptides To Increase the Affinity toward Oligopeptide Transporter 1 for Enhanced Oral Absorption: An Application to Cyclo(l-Hyp-l-Ser) (JBP485)” (J Med Chem, 2019).
Calls of active or inactive are those of the source. The calls are words filed in the database; no cut-off is given here.

Columns and labels:
[1] = Half life in Sprague-Dawley rat plasma at 5 mM by HPLC analysis; format: ADME, cell-free
Procedure, shortened: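 Jejunum and liver homogenates from male SD rats in pH 7.4 PBS, adjusted to 200 µg/mL protein, and rat plasma. Each incubated with compound at 5 mM at 37 °C.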

[2] = molecular target: T1, Solute carrier family 15 member 1 (Homo sapiens, UniProt P46059); experiment: Substrate activity at PEPT1 in human Caco2 cells assessed as protein-mediated drug uptake at 0.5 mM measured after 10 mins in pH 7.4 HBSS buffer by UPLC-MS/MS analysis; format: ADME, cell-based; settings: caco-2, pH 7.4, 10 min, 500 µM
T1 sequence (P46059 whole entry): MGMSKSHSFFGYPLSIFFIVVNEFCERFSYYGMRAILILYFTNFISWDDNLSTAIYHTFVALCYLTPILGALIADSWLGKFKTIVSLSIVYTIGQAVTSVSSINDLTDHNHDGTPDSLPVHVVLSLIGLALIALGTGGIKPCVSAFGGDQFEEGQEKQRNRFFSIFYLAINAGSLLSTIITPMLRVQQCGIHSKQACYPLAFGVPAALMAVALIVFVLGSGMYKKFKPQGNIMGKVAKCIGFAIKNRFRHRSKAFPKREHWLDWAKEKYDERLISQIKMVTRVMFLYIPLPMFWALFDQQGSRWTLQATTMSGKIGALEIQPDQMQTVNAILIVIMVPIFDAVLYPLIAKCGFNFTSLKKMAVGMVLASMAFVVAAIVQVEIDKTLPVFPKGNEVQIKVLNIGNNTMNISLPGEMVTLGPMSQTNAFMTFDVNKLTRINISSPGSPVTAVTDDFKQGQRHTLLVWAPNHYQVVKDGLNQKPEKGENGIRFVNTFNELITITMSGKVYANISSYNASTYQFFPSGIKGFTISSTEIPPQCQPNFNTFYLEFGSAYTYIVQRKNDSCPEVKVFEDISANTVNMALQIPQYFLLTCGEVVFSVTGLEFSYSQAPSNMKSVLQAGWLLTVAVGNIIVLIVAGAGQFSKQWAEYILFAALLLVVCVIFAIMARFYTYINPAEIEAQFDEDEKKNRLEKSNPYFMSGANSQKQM
Procedure, shortened: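 Caco-2 cells incubated 10 min with 0.5 mM compound in HBSS at pH 6.0 or pH 7.4, washed three times in ice-cold PBS pH 7.4, homogenised. Protein by DC assay; drug by UPLC-MS/MS; n=3.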

[3] = molecular target: T2, Solute carrier family 22 member 1 (Homo sapiens, UniProt O15245); experiment: Substrate activity at OCT1 in human Caco2 cells assessed as protein-mediated drug uptake at 0.5 mM measured after 10 mins in absence of OCT1 substrate metformin by UPLC-MS/MS analysis; format: ADME, cell-based; settings: caco-2, 10 min, 500 µM
T2 sequence (O15245 whole entry): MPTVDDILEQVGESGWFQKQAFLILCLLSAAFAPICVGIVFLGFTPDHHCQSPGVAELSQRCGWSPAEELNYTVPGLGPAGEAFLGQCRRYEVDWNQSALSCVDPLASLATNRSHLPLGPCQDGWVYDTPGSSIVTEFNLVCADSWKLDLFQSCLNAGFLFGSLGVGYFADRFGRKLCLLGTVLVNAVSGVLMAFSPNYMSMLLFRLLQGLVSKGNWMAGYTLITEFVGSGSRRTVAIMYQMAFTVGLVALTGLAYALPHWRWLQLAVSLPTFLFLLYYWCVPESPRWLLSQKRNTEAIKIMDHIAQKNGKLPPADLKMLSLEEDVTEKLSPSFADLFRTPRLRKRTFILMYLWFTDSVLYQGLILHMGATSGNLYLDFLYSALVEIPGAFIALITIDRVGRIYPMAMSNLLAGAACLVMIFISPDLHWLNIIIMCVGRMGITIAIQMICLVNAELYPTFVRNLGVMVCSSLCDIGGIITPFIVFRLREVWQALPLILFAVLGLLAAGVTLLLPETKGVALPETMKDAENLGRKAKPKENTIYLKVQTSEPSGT
Procedure, shortened: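 Caco-2 cells in 24-well plates took up 0.5 mM compound for 10 min at 37 °C, with or without 50 mM captopril ([…]) or metformin (OCT1-3 substrate). Cells were washed in ice-cold PBS and homogenised in water; lysate protein was measured and drug assayed by UPLC-MS/MS. n=3.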

[4] = Terminal half-life in Sprague-Dawley rat at 6 mg/kg, iv by UPLC-MS/MS analysis; format: ADME, organism-based; settings: in vivo, read-out: beta t1/2 (converted)
Procedure, shortened: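 Fasted male SD rats given JBP485 6 mg/kg intravenously. Jugular blood sampled 0.083–10 h, plasma by UPLC-MS/MS; n=6.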

[5] = Cmax in Sprague-Dawley rat at 12 mg/kg, po by UPLC-MS/MS analysis; format: ADME, organism-based; parameters: dose 12 mg/kg, route oral; settings: in vivo
Procedure, shortened: (§1)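 Male SD rats, 200-250 g, fasted 12 h with water, n=6. Oral dose of 12 mg/kg as JBP485 equivalent; dose-effect arms at 12 and 100 mg/kg. JBP485 given iv at 6 mg/kg as the reference. Jugular blood taken at 0.083-10 h. Plasma JBP485 by UPLC-MS/MS. Absolute F = (AUCpo×Div)/(AUCiv×Dpo)×100%, using AUC0-t.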

Rattus norvegicus [6] = experiment: Anti-hepatitis activity in ANIT-induced Sprague-Dawley rat model of liver injury assessed as reduction in liver necrosis at 6.25 to 12.5 mg/kg, ip administered 30 mins prior to ANIT challenge and subsequent dosing at 8, 22, 32, and 46 hrs post ANIT challenge and measured 48 hrs post ANIT challenge by H and E staining-based assay; format: functional, organism-based
Procedure, shortened: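 ANIT 50 mg/kg ip liver-injury model in male SD rats, 6 per group. Oral or ip treatment at 30 min before and 8, 22, 32 and 46 h after ANIT. Liver excised at 48 h, fixed in 4% formalin, stained with H&E, and examined microscopically for hepatocellular edema and necrosis.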

[7] = AUC (0 to t) in Sprague-Dawley rat assessed as JBP485 level at 100 mg/kg, po by LC-MS/MS analysis; format: ADME, organism-based; settings: in vivo; procedure, shortened: as §1
[8] = Cmax in Sprague-Dawley rat assessed as JBP485 level at 12 mg/kg, po by LC-MS/MS analysis; format: ADME, organism-based; parameters: dose 12 mg/kg, route oral; settings: in vivo; procedure, shortened: as §1
[9] = AUC (0 to t) in Sprague-Dawley rat assessed as JBP485 level at 12 mg/kg equiv of JBP485 administered orally by UPLC-MS/MS analysis; format: ADME, organism-based; settings: in vivo, po; procedure, shortened: as §1
[10] = Cmax in Sprague-Dawley rat assessed as JBP485 level at 12 mg/kg equiv of JBP485 administered orally by UPLC-MS/MS analysis; format: ADME, organism-based; parameters: dose 12 mg/kg, route oral; settings: in vivo, po; procedure, shortened: as §1
Rattus norvegicus [11] = experiment: Anti-hepatitis activity in ANIT-induced Sprague-Dawley rat model of liver injury assessed as reduction in serum aspartate aminotransferase level at 3.125 to 25 mg/kg, po administered 30 mins prior to ANIT challenge and subsequent dosing at 8, 22, 32, and 46 hrs post ANIT challenge and measured 48 hrs post ANIT challenge; format: functional, organism-based
Procedure, shortened: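 ANIT (50 mg/kg ip, olive oil) cholestatic liver injury in male SD rats, 6 per group. Oral or ip dosing (UDCA 100 mg/kg po in CMC-Na) at 30 min before and 8, 22, 32 and 46 h after ANIT. Serum collected at 48 h from the abdominal aorta; ALT and AST activities measured with kits.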

Structure (SMILES) | half-life at 5000 µM [1] | Drug uptake [2] | Drug uptake [3] | half-life [4] | Cmax [5] | Activity (Rattus norvegicus [6]) | AUCt [7] | Cmax [8] | AUCt [9] | Cmax [10] | Activity (Rattus norvegicus [11])
O=C1N[C@@H](CO)C(=O)N2C[C@H](O)C[C@@H]12 | > 20 h | Not Active | Not Active | 1.13 h | 27.8 µM | Active | 324 µM·h | 27.84 nM/ml | – | – | –
CC(C)[C@H](N)C(=O)OC[C@@H]1NC(=O)[C@@H]2C[C@@H](O)CN2C1=O | 2.9 h | Not Active | Not Active | – | – | – | – | – | 194.47 nM/ml.hr | 113 µM | Active
